Reference: publication PMC8526916 (International Journal for Parasitology: Drugs and Drug …, 2021)

What was measured:
[1] = system: N. caninum soluble antigens; test: In-house indirect ELISA, IgG against N. caninum soluble antigens in dams; assay type: in vivo, sheep
Method in brief: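 Dam sera were collected before infection, at 3, 5, 7 and 10 days pi, then weekly. Plates were coated with soluble N. caninum antigen and blocked; sera were diluted 1:100 in 1% BSA in PBS with 0.05% Tween 20. Detection used HRP anti-goat/sheep IgG (1:20000) with ABTS, stopped with 0.3 M oxalic acid, read at OD405 and expressed as RIPC. Analysis: repeated-measures two-way ANOVA to day 28 pi, one-way ANOVA after.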

[2] = Plasma protein binding by equilibrium dialysis, rat plasma; assay type: in vitro ADME; conditions: 5 μM
Method in brief: (§1)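 Test compound in DMSO was spiked into plasma at 5 μM; an aliquot of spiked plasma served as the 100% recovery standard. Samples were matrix-matched, extracted in 80% acetonitrile with internal standard and quantified by UPLC-MS/MS. Fraction bound = bound/(unbound + bound), corrected for matrix dilution.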

Nc-Spain7 isolate = conditions: in vitro, ref Winzer et al., 2015; cited from earlier work
[3] = pregnant sheep; ref Sánchez-Sánchez et al., 2019; cited from earlier work
[4] = ref Schaefer et al., 2016; cited from earlier work
Neospora caninum = test: qPCR parasite burden in placentomes and foetal brain; assay type: in vivo; conditions: aborted sheep
Method in brief: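 DNA was extracted by paramagnetic-particle capture from 50–100 mg of foetal brain (three replicates each) and six placental samples per dam. Samples were screened by nested Nc5-PCR (337 bp product), with 10, 1 and 0.1 tachyzoite-equivalent controls in 100 ng sheep DNA and an uninfected-group negative. PCR-positive samples were quantified by real-time PCR; burdens compared by Mann–Whitney test.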

[5] = system: Neospora caninum Nc-Spain7 tachyzoites; test: Foetal survival in pregnant sheep infected with N. caninum at mid-pregnancy; assay type: in vivo
[6] = Plasma protein binding by equilibrium dialysis, human plasma; assay type: in vitro ADME; conditions: 5 μM
Method in brief: as §1

[7] = mice; ref Vidadala et al., 2016; cited from earlier work
NcSAG1 = test: Commercial TgSAG1 ELISA, anti-NcSAG1 IgG in dams; assay type: in vivo, sheep; conditions: days 21 (P < 0.01) and 42 pi (P < 0.05)
IFNγ = test: Peripheral blood cell stimulation assay, IFNγ production; assay type: in vivo, sheep
Method in brief: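 Heparinized jugular blood from dams was sampled before infection, at 3, 5, 7 and 10 days pi, then weekly. Blood was cultured with soluble N. caninum antigen or ConA for 24 h at 37 °C, 5% CO2, and IFNγ measured in supernatants by enzyme immunoassay. Analysis: repeated-measures two-way ANOVA to day 28 pi, one-way ANOVA afterwards; mean ± S.D.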

[8] = Plasma protein binding by equilibrium dialysis, mouse plasma; assay type: in vitro ADME; conditions: 5 μM
Method in brief: as §1

BKI-1294 plasma exposure = assay type: in vivo, sheep; conditions: G1
Method in brief: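 Rasa Aragonesa ewes (12 months, seronegative), challenged i.v. with Nc-Spain7 tachyzoites. From 48 h pi, test compound was given orally by oro-ruminal probe at 100 mg/kg, 5 doses every other day. Heparinized blood was sampled at set times and plasma analysed by LC-MS/MS. Troughs were taken 48 h after each dose; values are mean ± S.D.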

[9] = Safety monitoring of treated pregnant sheep; assay type: in vivo
Method in brief: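 Infected pregnant ewes received test compound orally at 100 mg/kg, 5 doses every other day from 48 h pi; uninfected controls received vehicle. A veterinarian observed animals daily for faecal consistency, blood in faeces and behavioural changes. Rectal temperature was taken daily to day 14 pi, then weekly; >40 °C counted as fever.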

[10] = system: Neospora caninum Nc-Spain7 tachyzoites; test: Rectal temperatures and fever in N. caninum-infected pregnant sheep; assay type: in vivo; conditions: days 5, 7 and 9 pi
[11] = system: Toxoplasma gondii oocysts; conditions: sheep infected with T. gondii oocysts during pregnancy; ref Sánchez-Sánchez et al., 2019; cited from earlier work
[12] = Plasma protein binding by equilibrium dialysis, dog plasma; assay type: in vitro ADME; conditions: 5 μM
Method in brief: as §1

Compound: CCOc1ccc2cc(-c3nn(CC4CCN(C)CC4)c4ncnc(N)c34)ccc2c1 [BKI-1294]
- IgG levels against N. caninum soluble antigens versus infected/untreated group ([1]; days 14, 21 and 28 pi): lower antibody response
- IgG levels against N. caninum soluble antigens versus infected/untreated group ([1]; from day 35 pi onwards): no significant differences
- plasma protein binding (bound) [2]: 85%
- IC50 (Nc-Spain7 isolate): 270 ± 20 nM
- safety of repeated oral administration [3]: safe, both locally and systemically
- PPB in mice [4]: 85%
- parasite burden in placentomes versus infected/untreated group (Neospora caninum): No significant differences
- median day of foetal death ([5]; G1 infected/treated (G2: 45)): 44 day pi
- foetal mortality (sheep whose foetuses died, 7 out of 8) ([5]; G1 infected/treated, same in G2 untreated): 87%
- foetal survival rate versus infected/untreated group ([5]; log-rank test): no significant differences
- plasma protein binding (bound) [6]: 85%
- CNS crossing [7]: 30%
- bioavailability lower than BKI-1553 [7]: 30 fold
- plasma clearance [7]: high plasma clearance
- anti-NcSAG1 IgG levels versus infected/untreated group (NcSAG1): lower anti-NcSAG1 IgG levels
- IFNγ levels versus infected/untreated group (IFNγ; day 7 pi, blood stimulated with N. caninum antigen, P < 0.0001): higher IFNγ levels
- IFNγ levels relative to infected/untreated group (IFNγ; days 14, 21 and 28 pi, not significant): approximately 10 fold
- plasma protein binding (bound) [8]: 85%
- trough plasma concentrations (BKI-1294 plasma exposure; 48 h after 1st oral dose of 100 mg/kg): 0.7 ± 0.4 µM
- trough plasma concentrations (BKI-1294 plasma exposure; 48 h after 2nd oral dose of 100 mg/kg): 0.7 ± 0.4 µM
- trough plasma concentrations (BKI-1294 plasma exposure; 48 h after 3rd oral dose of 100 mg/kg): 0.9 ± 0.5 µM
- trough plasma concentrations (BKI-1294 plasma exposure; 48 h after 4th oral dose of 100 mg/kg): 1.4 ± 1.1 µM
- trough plasma concentrations (BKI-1294 plasma exposure; 48 h after 5th oral dose of 100 mg/kg): 1.3 ± 0.8 µM
- safety of oral administration ([9]; N. caninum-infected pregnant sheep, oral 100 mg/kg x5): safe
- Diarrhoea, bloody stools, and behavioural disorders ([9]; oral 100 mg/kg, 5 doses every other day, pregnant sheep): not observed
- rectal temperatures versus infected/untreated group [10]: significantly lower increase in rectal temperatures
- efficacy against abortion [11]: 71%
- efficacy against vertical transmission [11]: 53%
- plasma protein binding (bound) [12]: 52%
